Each structure is given as a SMILES string. Activity calls are given as the source filed them. No cut-off for these calls is given here.

Data set [1] can be described thus: Toxicity in human MKL-1 cells xenografted NSG mouse assessed as effect on body weight at 50 mg/kg, ip administered daily for 3 weeks. Format: organism-based. Conditions: in vivo, 504 h. In a few lines:
(§1)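 Mice with subcutaneous xenografts dosed i.p. daily for 3 weeks (vehicle 10% 2-hydroxypropyl-β-cyclodextrin in water) and monitored daily. Toxicity judged from body weight, food and water intake, activity and general examination.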
Background: In xenograft studies the graft and the host belong to different species.

For data set [2], the system named is MCC-3. Briefly: Antitumor activity against human MCC-3 cells xenografted in NSG mouse assessed as reduction in c-Myc mRNA expression at 50 mg/kg, ip administered daily for 3 weeks and measured post-last dose by qRT-PCR analysis. The class given is functional, organism-based. In a few lines:
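Excised xenograft tumours from NSG mice dosed i.p. daily for 3 weeks (vehicle 10% 2-hydroxypropyl-β-cyclodextrin in water) versus vehicle group. c-Myc mRNA measured by qRT-PCR on 3 biological replicates.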

Data set [3] is described as follows: Antitumor activity against human MKL-1 cells xenografted in NSG mouse assessed as reduction in tumor volume at 50 mg/kg, ip administered daily for 3 weeks and measured post-last dose by caliper method relative to control. Format: functional. Also on record: scale not given: the % may be the effect or the level left. Summed up: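 NSG mice with subcutaneous flank xenografts (MKL-1: 2 × 10^7 cells in matrigel), randomised at ~100 mm3 (n ≥ 7 per group). Dosed i.p. daily for 3 weeks; vehicle 10% 2-hydroxypropyl-β-cyclodextrin in water. Calipers, volume = L2 × W/2; final tumour volume, mean ± SEM, Mann-Whitney test.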

Data set [4] can be described thus: Toxicity in human MKL-1 cells xenografted NSG mouse assessed as effect on general examination at 50 mg/kg, ip administered daily for 3 weeks. The class given is organism-based. Conditions: in vivo, 504 h. In a few lines: as §1
The nature of data set [5]: Toxicity in human MCC-3 cells xenografted NSG mouse assessed as effect on water intake at 50 mg/kg, ip administered daily for 3 weeks. The class given is organism-based. The conditions noted are these: in vivo, 504 h. Summed up:
as §1

A short description of data set [6]: Toxicity in human MKL-1 cells xenografted NSG mouse assessed as effect on activity at 50 mg/kg, ip administered daily for 3 weeks. Format: organism-based. The conditions noted are these: in vivo, 504 h. Summed up: as §1
A short description of data set [7]: Antitumor activity against human MCC-3 cells xenografted in NSG mouse assessed as reduction in tumor volume at 50 mg/kg, ip administered daily for 3 weeks and measured post-last dose by caliper method relative to control. The class given is functional. On the set-up: scale not given: the % may be the effect or the level left.
Data set [8] concerns MCC-3. Description: Antitumor activity against human MCC-3 cells xenografted in NSG mouse assessed as effect on H3K27Ac expression at 50 mg/kg, ip administered daily for 3 weeks and measured post-last dose by immunoblotting method. Format: functional, organism-based. In a few lines:
(§2)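 Tumours excised at endpoint from NSG mice bearing subcutaneous flank xenografts (~100 mm3 at randomisation), dosed i.p. daily for 3 weeks, vehicle 10% 2-hydroxypropyl-β-cyclodextrin in water. Lysates resolved by SDS-PAGE, electroblotted to PVDF (200V, 2 h). Membranes blocked in 5% milk, primary antibody overnight at 4°C, then secondary 1 h, and detected by ECL.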

The test system of data set [9] is MCC-3. Description: Antitumor activity against human MCC-3 cells xenografted in NSG mouse assessed as effect on BRD4 expression at 50 mg/kg, ip administered daily for 3 weeks and measured post-last dose by immunoblotting method. Format: functional, organism-based. In a few lines:
as §2

A short description of data set [10]: Toxicity in human MKL-1 cells xenografted NSG mouse assessed as effect on water intake at 50 mg/kg, ip administered daily for 3 weeks. Conditions: in vivo, 504 h. The class given is organism-based. In a few lines:
as §1

Data set [11] relates to Mus musculus. Description: In vivo disruption of BRD4 occupancy at the putative c-Myc super-enhancer region in human MCC-3 cells xenografted NSG mouse at 50 mg/kg, ip administered daily for 3 weeks and measured post-last dose by ChIP-qPCR analysis. The class given is functional, organism-based. In a few lines:
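Frozen xenograft tumours crosslinked with 1% formaldehyde for 10 min, quenched with 0.125 M glycine, lysed and sonicated. Anti-BRD4 IP on anti-rabbit IgG beads. SYBR qPCR with primers at the putative c-Myc super-enhancer, plus control regions 5000 bp up- and downstream. 3 biological replicates, vehicle versus treated.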

For data set [12], the system named is MCC-3. Description: Antitumor activity against human MCC-3 cells xenografted in NSG mouse assessed as reduction in c-Myc expression at 50 mg/kg, ip administered daily for 3 weeks and measured post-last dose by immunoblotting method. Format: functional, organism-based. In a few lines: as §2
Data set [13] can be described thus: Toxicity in human MCC-3 cells xenografted NSG mouse assessed as effect on food intake at 50 mg/kg, ip administered daily for 3 weeks. The class given is organism-based. The conditions noted are these: in vivo, 504 h. In a few lines:
as §1

The nature of data set [14]: Toxicity in human MKL-1 cells xenografted NSG mouse assessed as effect on food intake at 50 mg/kg, ip administered daily for 3 weeks. The class given is organism-based. Conditions: in vivo, 504 h. Summed up: as §1
A short description of data set [15]: Toxicity in human MCC-3 cells xenografted NSG mouse assessed as effect on general examination at 50 mg/kg, ip administered daily for 3 weeks. Format: organism-based. The conditions noted are these: in vivo, 504 h. In a few lines:
as §1

Data set [16] in a line: Toxicity in human MCC-3 cells xenografted NSG mouse assessed as effect on body weight at 50 mg/kg, ip administered daily for 3 weeks. Format: organism-based. The conditions noted are these: in vivo, 504 h. In a few lines: as §1
The nature of data set [17]: Toxicity in human MCC-3 cells xenografted NSG mouse assessed as effect on activity at 50 mg/kg, ip administered daily for 3 weeks. Format: organism-based. Conditions: in vivo, 504 h. In a few lines: as §1

Turning to `Cc1sc2c(c1C)C(c1ccc(Cl)cc1)=N[C@@H](CC(=O)OC(C)(C)C)c1nnc(C)n1-2`, the Activity result in data set [1] is “Non-Toxic”; in [3] it was 48.9%; in [4] it was “Non-Toxic”; in data set [5] it was “Non-Toxic”; in [6], “Non-Toxic”; in [7], 75.6%. For the same compound, the Activity result in [10], in [13], in data set [14], in data set [15], in data set [16] and in [17] was “Non-Toxic” throughout. The result in [2], in data set [11] and in [12] was Active. Also, the outcome in [8] and in data set [9] was inactive.

The values above are taken from ChEMBL document CHEMBL5712887, “Disruption of BRD4 at H3K27Ac-enriched enhancer region correlates with decreased c-Myc expression in Merkel cell carcinoma” (Epigenetics, 2015).
